Results from ChEMBL document CHEMBL1126084, “2-Acetylpyridine thiocarbonohydrazones. Potent inactivators of herpes simplex virus ribonucleotide reductase” (J Med Chem, 1992).

Experiments:
Human alphaherpesvirus 1 [1] = assay: Inhibitory index against HSV-1 ribonucleotide reductase calculated as, [1+k inact/f+0.01] where f = 1-% inhibition/100).; type: functional
In short: (§1)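 Index per eq 1 combines kinact and percent inhibition of initial velocity from reductase reactions ±5 μM inhibitor (unless otherwise indicated). 0.99 is subtracted from the calculated ratio, so a non-inhibiting, non-inactivating compound scores zero. HSV-1 and human enzymes were assayed under their respective conditions.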

Human alphaherpesvirus 1 [2] = assay: Inactivation of HSV-1 ribonucleotide reductase by the compound (5 uM) at rate constant K inact.; type: functional
In short: (§2)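 Partially purified HSV-1 ribonucleotide reductase, assayed by reduction of purified [14C]CDP in 200 mM Hepes Na+ pH 7.7, 10 mM dithiothreitol, 2 μM CDP (500 Ci/mol, 3–4 × Km), with and without 5 μM inhibitor unless otherwise indicated. First-order kinact (per hour) and v0 of decelerating product time courses come from iterative nonlinear least squares. kinact is the net increase over the uninhibited control, and % inhibition refers to v0.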

[3] = target: T1, Ribonucleoside-diphosphate reductase RR1 (Homo sapiens) (UniProt P23921+Q7LG56+P31350); assay: Inhibition of human ribonucleotide reductase by the compound (5 uM); type: protein-complex assay
In short: (§3)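 The ATP contributed about 3 μM iron, keeping inhibitors iron-complexed. Reactions ran ±5 μM inhibitor unless otherwise indicated. kinact (per hour, net over the control) and v0 came from iterative nonlinear least-squares fits of decelerating time courses.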

Human alphaherpesvirus 1 [4] = assay: Inhibition of HSV-1 ribonucleotide reductase by the compound (5 uM); type: functional; in short: as §2
[5] = target: T1, Ribonucleoside-diphosphate reductase RR1 (Homo sapiens); assay: Inhibitory index against human ribonucleotide reductase calculated as, [1+k inact/f+0.01] where f = 1-% inhibition/100).; type: protein-complex assay; in short: as §1
[6] = target: T1, Ribonucleoside-diphosphate reductase RR1 (Homo sapiens); assay: Inactivation of human ribonucleotide reductase by the compound (5 uM) at rate constant K inact.; type: protein-complex assay; in short: as §3
[7] = target: T1, Ribonucleoside-diphosphate reductase RR1 (Homo sapiens); assay: Apparent enzyme activity measured as the ratio of HSV-1 and human enzyme inhibition induces; type: functional; settings: Human alphaherpesvirus 1
In short: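 Apparent selectivity is the ratio of HSV-1 to human inhibition indices, each from eq 1 at 5 μM inhibitor or at the indicated concentration for each enzyme.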

[8] = pKa value of the compound; type: physicochemical
In short: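 Protonation and anion-generation pKa values were determined spectrophotometrically.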

Human alphaherpesvirus 1 [9] = assay: Inhibition of HSV-1 ribonucleotide reductase; design: concentration or dose not given beside the values; settings: concentration not given here; in short: as §2
Human alphaherpesvirus 1 [10] = assay: Inhibitory index against HSV-1 ribonucleotide reductase; in short: as §1
Human alphaherpesvirus 1 [11] = assay: Inactivation of HSV-1 ribonucleotide reductase at rate constant K inact; in short: as §2
[12] = target: T1, Ribonucleoside-diphosphate reductase RR1 (Homo sapiens); assay: Inhibition of human ribonucleotide reductase; type: protein-complex assay; design: concentration or dose not given beside the values; settings: concentration not given here; in short: as §3
[13] = target: T1, Ribonucleoside-diphosphate reductase RR1 (Homo sapiens); assay: Inhibitory index against human ribonucleotide reductase; type: protein-complex assay; in short: as §1
[14] = target: T1, Ribonucleoside-diphosphate reductase RR1 (Homo sapiens); assay: Inactivation of human ribonucleotide reductase at rate constant K inact; type: protein-complex assay; in short: as §3
[15] = Partition coefficient (logD5.2) (octanol/pH 5.2 acetate buffer); type: physicochemical

C/C(=N\N=C(/S)N/N=C(\S)NC12CC3CC(CC(C3)C1)C2)c1ccccn1
Inhibitory index (Human alphaherpesvirus 1 [1]): 27 | kinact (Human alphaherpesvirus 1 [2]): 14 h⁻¹ | inhibition [3]: 53% | Inhibition (Human alphaherpesvirus 1 [4]): 47% | Inhibitory index [5]: 1.1 | kinact [6]: 0 h⁻¹ | Apparent selectivity (HSV-1/human inhibition index ratio) [7]: 24

C/C(=N\N=C(/S)N/N=C(\S)NCCCN1CCOCC1)c1ccccn1
Inhibitory index (Human alphaherpesvirus 1 [1]): 7 | kinact (Human alphaherpesvirus 1 [2]): 6.1 h⁻¹ | inhibition [3]: 23% | Inhibition (Human alphaherpesvirus 1 [4]): 12% | Inhibitory index [5]: 0.29 | kinact [6]: 0 h⁻¹ | Apparent selectivity (HSV-1/human inhibition index ratio) [7]: 24

C/C(=N\N=C(/S)N/N=C(\S)Nc1cccc(C(F)(F)F)c1)c1ccccn1
pKa [8]: 3.89 | inhibition (Human alphaherpesvirus 1 [9]): 15% | Inhibitory index (Human alphaherpesvirus 1 [10]): 40 | kinact (Human alphaherpesvirus 1 [11]): 34 h⁻¹ | inhibition [12]: 31% | Inhibitory index [13]: 1.9 | kinact [14]: 1 h⁻¹ | Apparent selectivity (HSV-1/human inhibition index ratio) [7]: 21

C/C(=N\N=C(/S)N/N=C(\S)Nc1cccc(I)c1)c1ccccn1
pKa [8]: 3.8 | inhibition (Human alphaherpesvirus 1 [9]): 27% | Inhibitory index (Human alphaherpesvirus 1 [10]): 34 | kinact (Human alphaherpesvirus 1 [11]): 25 h⁻¹ | inhibition [12]: 7% | Inhibitory index [13]: 3.3 | kinact [14]: 3 h⁻¹ | Apparent selectivity (HSV-1/human inhibition index ratio) [7]: 10

CCOC(=O)NC(=S)N/N=C(\S)N/N=C(\C)c1ccccn1
Inhibitory index (Human alphaherpesvirus 1 [1]): 7 | kinact (Human alphaherpesvirus 1 [2]): 6 h⁻¹ | inhibition [3]: 40% | Inhibition (Human alphaherpesvirus 1 [4]): 14% | Inhibitory index [5]: 3.9 | kinact [6]: 2 h⁻¹ | Apparent selectivity (HSV-1/human inhibition index ratio) [7]: 1.8

C/C(=N\N=C(/S)NNC(=S)NC(=O)c1ccccc1)c1ccccn1
Inhibitory index (Human alphaherpesvirus 1 [1]): 24 | kinact (Human alphaherpesvirus 1 [2]): 15 h⁻¹ | inhibition [3]: 54% | Inhibition (Human alphaherpesvirus 1 [4]): 38% | Inhibitory index [5]: 5.4 | kinact [6]: 2 h⁻¹ | Apparent selectivity (HSV-1/human inhibition index ratio) [7]: 4.5

C/C(=N\N=C(/S)N/N=C(\S)Nc1ccccc1)c1ccccn1
Inhibitory index (Human alphaherpesvirus 1 [1]): 21 | kinact (Human alphaherpesvirus 1 [2]): 20 h⁻¹ | inhibition [3]: 59% | Inhibition (Human alphaherpesvirus 1 [4]): 7% | Inhibitory index [5]: 8.5 | kinact [6]: 3 h⁻¹ | Apparent selectivity (HSV-1/human inhibition index ratio) [7]: 2.5

C/C(=N\N=C(/S)N/N=C(\S)Nc1ccncc1)c1ccccn1
Inhibitory index (Human alphaherpesvirus 1 [1]): 17 | kinact (Human alphaherpesvirus 1 [2]): 16 h⁻¹ | inhibition [3]: 83% | Inhibition (Human alphaherpesvirus 1 [4]): 8% | Inhibitory index [5]: 4.6 | kinact [6]: 0 h⁻¹ | Apparent selectivity (HSV-1/human inhibition index ratio) [7]: 3.8

C/C(=N\N=C(/S)N/N=C(\S)Nc1ccccc1Cl)c1ccccn1
pKa [8]: 3.94 | logD [15]: 2.67 | inhibition (Human alphaherpesvirus 1 [9]): 0% | Inhibitory index (Human alphaherpesvirus 1 [10]): 27 | kinact (Human alphaherpesvirus 1 [11]): 27 h⁻¹ | inhibition [12]: 57% | Inhibitory index [13]: 1.3 | kinact [14]: 0 h⁻¹ | Apparent selectivity (HSV-1/human inhibition index ratio) [7]: 21

COc1ccc(Cl)cc1/N=C(\S)N/N=C(\S)N/N=C(\C)c1ccccn1
Inhibitory index (Human alphaherpesvirus 1 [1]): 78 | kinact (Human alphaherpesvirus 1 [2]): 41 h⁻¹ | inhibition [3]: 9% | Inhibition (Human alphaherpesvirus 1 [4]): 48% | Inhibitory index [5]: 1.2 | kinact [6]: 1 h⁻¹ | Apparent selectivity (HSV-1/human inhibition index ratio) [7]: 66

C/C(=N\N=C(/S)N/N=C(\S)NCCN1CCOCC1)c1ccccn1
Inhibitory index (Human alphaherpesvirus 1 [1]): 15 | kinact (Human alphaherpesvirus 1 [2]): 11 h⁻¹ | inhibition [3]: 31% | Inhibition (Human alphaherpesvirus 1 [4]): 24% | Inhibitory index [5]: 1 | kinact [6]: 0.4 h⁻¹ | Apparent selectivity (HSV-1/human inhibition index ratio) [7]: 15

C/C(=N\N/C(S)=N/N=C(\S)N(C)C)c1ccccn1
logD [15]: 1.25 | inhibition (Human alphaherpesvirus 1 [9]): 39% | Inhibitory index (Human alphaherpesvirus 1 [10]): 14 | kinact (Human alphaherpesvirus 1 [11]): 8 h⁻¹ | inhibition [12]: 8% | Inhibitory index [13]: 4.4 | kinact [14]: 4 h⁻¹ | Apparent selectivity (HSV-1/human inhibition index ratio) [7]: 3

C/C(=N\N=C(/S)N/N=C(\S)Nc1ccc(C(F)(F)F)cc1)c1ccccn1
pKa [8]: 3.87 | inhibition (Human alphaherpesvirus 1 [9]): 59% | Inhibitory index (Human alphaherpesvirus 1 [10]): 80 | kinact (Human alphaherpesvirus 1 [11]): 33 h⁻¹ | inhibition [12]: 19% | Inhibitory index [13]: 0.23 | kinact [14]: 0 h⁻¹ | Apparent selectivity (HSV-1/human inhibition index ratio) [7]: 350

C/C(=N\N=C(/S)N/N=C(\S)Nc1cccc(Cl)c1Cl)c1ccccn1
pKa [8]: 3.86 | inhibition (Human alphaherpesvirus 1 [9]): 29% | Inhibitory index (Human alphaherpesvirus 1 [10]): 68 | kinact (Human alphaherpesvirus 1 [11]): 49 h⁻¹ | inhibition [12]: 30% | Inhibitory index [13]: 0.42 | kinact [14]: 0 h⁻¹ | Apparent selectivity (HSV-1/human inhibition index ratio) [7]: 160

C/C(=N\N=C(/S)N/N=C(\S)Nc1ccccc1C)c1ccccn1
Inhibitory index (Human alphaherpesvirus 1 [1]): 14 | kinact (Human alphaherpesvirus 1 [2]): 10 h⁻¹ | inhibition [3]: 51% | Inhibition (Human alphaherpesvirus 1 [4]): 27% | Inhibitory index [5]: 3 | kinact [6]: 1 h⁻¹ | Apparent selectivity (HSV-1/human inhibition index ratio) [7]: 4.6

C/C(=N\N=C(/S)N/N=C(\S)Nc1cccc(C)c1)c1ccccn1
Inhibitory index (Human alphaherpesvirus 1 [1]): 26 | kinact (Human alphaherpesvirus 1 [2]): 19 h⁻¹ | inhibition [3]: 54% | Inhibition (Human alphaherpesvirus 1 [4]): 28% | Inhibitory index [5]: 1.1 | kinact [6]: 0 h⁻¹ | Apparent selectivity (HSV-1/human inhibition index ratio) [7]: 23
